Data on 13 compounds can be found in ChEMBL document CHEMBL1681789, “New bichalcone analogs as NF-κB inhibitors and as cytotoxic agents inducing Fas/CD95-dependent apoptosis” (Bioorg Med Chem, 2011).

Assay [1] has as its system BV-2. Nature of the assay: Inhibition of NADPH oxidase mediated-ROS production in mouse BV2 cells. It is filed as cell-based. In a few lines:
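Compounds were incubated with 50 µg microglial cell homogenate for 20 min at 37 °C in the dark. Superoxide production was started with 200 µM NADPH, and chemiluminescence was followed for 30 min; the AUC represents ROS production. DPI served as positive control.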

Assay [2] in a line: Inhibition of Nitric oxide synthase activity in mouse BV2 cells assessed as LPS-induced NO production after 24 hrs by Griess reaction. It is filed as cell-based. The note with it: BV-2, 24 h. Summed up:
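Murine BV2 microglia were cultured in DMEM with 5% FBS and given 1–50 µM drug with 0.5 µg/mL LPS. Nitrite accumulated in the medium over 24 h was measured by Griess reagent. IC50 values are means ± SEM from 3–6 experiments on different days using different passages.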
(In general: Nitrite, measured by Griess reagent, commonly stands in for NO production.)

Assay [3] has as its system A549. Kind of assay: Cytotoxicity against human A549 cells after 3 days. Format: functional. The conditions noted are these: A549, 72 h. In a few lines:
(§1)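 Seeded at 1500–7500 cells/well; compounds added from DMSO-diluted stock. After 3 days, attached cells were fixed with cold 50% TCA, stained with 0.4% sulforhodamine B and read at 562 nm. EC50 is the concentration reducing growth by 50%, averaged over at least three independent determinations. Cells were grown in RPMI-1640 with […], 0.25% bicarbonate and 10% FBS.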

The test system of assay [4] is HCT-8. Kind of assay: Cytotoxicity against human HCT8 cells after 3 days. It is filed as functional. The note with it: HCT-8, 72 h. Summed up:
as §1

Assay [5] deals with KB. Kind of assay: Cytotoxicity against human KB cells after 3 days. Format: functional. The note with it: 72 h. In a few lines: as §1
Assay [6] concerns DU-145. Kind of assay: Cytotoxicity against human DU145 cells after 3 days. It is filed as functional. The note with it: DU-145, 72 h. In a few lines: as §1
The test system of assay [7] is BV-2. Kind of assay: Inhibition of NF-kappaB nuclear translocation in LPS-stimulated mouse BV2 cells at 1 uM by Western blotting. Format: cell-based. On the technique in general: Immunoblotting shows a protein as a band on a membrane.
Assay [8] relates to BV-2. Kind of assay: Reduction in iNOS protein expression in LPS-stimulated mouse BV2 cells at 1 uM by Western blotting.
The subject of assay [9] is DU-145. Nature of the assay: Cytotoxicity against human DU145 cells at 20 ug/ml after 3 days. It is filed as functional, cell-based.
Assay [10] has as its system HCT-8. Nature of the assay: Cytotoxicity against human HCT8 cells at 20 ug/ml after 3 days. It is filed as functional, cell-based.
Assay [11] deals with A549. Nature of the assay: Cytotoxicity against human A549 cells at 20 ug/ml after 3 days. It is filed as functional, cell-based.
Assay [12] relates to KB. Kind of assay: Cytotoxicity against human KB cells at 20 ug/ml after 3 days. Format: functional, cell-based.

Active and inactive are the calls of the source. No cut-off for these calls is given here.

As a reminder, the IC50 is the concentration that gives 50% inhibition. By GI50 is commonly meant the concentration giving 50% growth inhibition. A lower GI50 goes with greater sensitivity of the cells. With `COc1cc(C(=O)/C=C/c2ccccn2)cc(CN2CCN(c3ccc(C(=O)/C=C/c4ccccn4)cc3)CC2)c1O`, the inhibition result in assay [1] is “inactive”. Besides, the IC50 in [2] worked out at 1.6 µM. Besides, the concentration for 50% growth inhibition (GI50) came to 1 µM in [3], 0.7 µM in assay [4], 3.98 µM in [5] and 1.3 µM in [6].

For the compound `O=C(/C=C/c1cccnc1)c1ccc(N2CCN(Cc3cc(C(=O)/C=C/c4cccnc4)ccc3O)CC2)cc1`, the inhibition entry in assay [7] and in assay [8] was “Active” throughout. In addition, the inhibition result in [1] is “inactive”. Also, the IC50 in assay [2] was determined as 0.3 µM. Further, the GI50 was determined as 1.47 µM in [3], 1.4 µM in [4], 1.66 µM in assay [5] and 2.19 µM in assay [6].

For the compound `O=C(/C=C/c1cccs1)c1ccc(N2CCN(Cc3cc(C(=O)/C=C/c4cccs4)ccc3O)CC2)cc1`, in assay [1], the inhibition result was “inactive”. The IC50 in assay [2] was found to be 1.9 µM. For the same compound, the 50% growth inhibitory concentration (GI50) in assay [3] is over 37 µM; in assay [4], over 37 µM; in assay [5], over 37 µM; in assay [6] it was 29.2 µM.

As to `O=C(/C=C/c1ccccn1)c1ccc(N2CCN(Cc3cc(C(=O)/C=C/c4ccccn4)ccc3O)CC2)cc1`, the inhibition result in assay [1] is “inactive”. In addition, in [2], the IC50 was 1.4 µM. The GI50 in [3] is 1.08 µM; in assay [4], 1.26 µM; in [5] it was 1.23 µM; in assay [6], 1.25 µM.

As to `CC(=O)c1ccc(N2CCN(Cc3cc(C(=O)/C=C/c4cccn4C)ccc3O)CC2)cc1`, the inhibition entry in assay [1] is “inactive”. Also, the concentration for half-maximal inhibition (IC50) in assay [2] stood at 1.9 µM. Besides, the GI50 was 31.2 µM in [3], over 45.1 µM in assay [4], 39.1 µM in assay [5] and over 45.1 µM in assay [6].

On to `COc1cc(C(=O)/C=C/c2ccccc2)cc(CN2CCN(c3ccc(C(=O)/C=C/c4ccccc4)cc3)CC2)c1O`, for which the inhibition result in assay [1] is “inactive”. Besides, the half-inhibitory concentration (IC50) in [2] worked out at 2.1 µM. The GI50 in [3] is over 35.8 µM; in assay [4] it was 25.8 µM; in [5] it was over 35.8 µM; in assay [6] it was over 35.8 µM.

With `CC(=O)O[C@H]1C(=O)[C@@]2(C)[C@H]([C@H](OC(=O)c3ccccc3)[C@]3(O)C[C@H](OC(=O)[C@H](O)[C@@H](NC(=O)c4ccccc4)c4ccccc4)C(C)=C1C3(C)C)[C@]1(OC(C)=O)CO[C@@H]1C[C@@H]2O` [PACLITAXEL], the GI50 in [3] was 0.0076 µM; in [4] it was over 0.1 µM; in assay [5], 0.00516 µM; in assay [6], 0.00523 µM.

Consider `COc1ccc(/C=C/C(=O)c2ccc(N3CCN(Cc4cc(C(=O)/C=C/c5ccc(OC)cc5)ccc4O)CC3)cc2)cc1`, for which the inhibition entry in assay [7] and in [8] was “Active” throughout. In addition, in [1], the inhibition entry was “inactive”. Besides, in assay [2], the IC50 turned out to be 0.5 µM. In addition, the result in [9], in assay [10], in assay [11] and in assay [12] was inactive.

As for `O=C(/C=C/c1ccco1)c1ccc(N2CCN(Cc3cc(C(=O)/C=C/c4ccco4)ccc3O)CC2)cc1`, the inhibition entry in [1] is “inactive”. In addition, the IC50 in assay [2] was found to be 1.7 µM. The outcome in assay [9], in assay [10], in assay [11] and in [12] was inactive.

As to `Cc1ccsc1/C=C/C(=O)c1ccc(N2CCN(Cc3cc(C(=O)/C=C/c4sccc4C)ccc3O)CC2)cc1`, the inhibition result in [1] was “inactive”. In addition, the IC50 in assay [2] was determined as 7.5 µM. Also, the outcome in [9], in assay [10], in assay [11] and in assay [12] was inactive.

Regarding `O=C(/C=C/c1ccccc1)c1ccc(N2CCN(Cc3cc(C(=O)/C=C/c4ccccc4)ccc3O)CC2)cc1`, the inhibition entry in assay [1] is “inactive”. In addition, the IC50 in [2] was 2.8 µM. Besides, the outcome in [9], in assay [10], in assay [11] and in [12] was inactive.

As to `CC(=O)c1ccc(N2CCN(Cc3cc(C(=O)/C=C/c4ccc[nH]4)ccc3O)CC2)cc1`, the inhibition entry in assay [1] was “inactive”. The IC50 in [2] turned out to be 1.7 µM. Further, the GI50 in assay [3] came out at 20.1 µM; in assay [4], 24.7 µM; in assay [5] it was 19 µM; in assay [6] it was 17.9 µM.

Take `COc1cc(C(=O)/C=C/c2ccccc2Cl)cc(CN2CCN(c3ccc(C(=O)/C=C/c4ccccc4Cl)cc3)CC2)c1O`: the inhibition entry in assay [1] is “inactive”. For the same compound, the IC50 in [2] was 10.9 µM. The outcome in assay [9], in assay [10], in assay [11] and in assay [12] was inactive.
